High-throughput results from PubChem.
A selection: hits, their analogues and other compounds. The true share with any hit is near 7.6%.
Jurkat tox 60K = cytotoxicity toward Jurkat T cells, primary screen, cytotoxicity control, cell-based, Jurkat E6.1, 60K MLSMR library; inhibition, % at 4 µM; 56,000 tested, 1.2% active; Jurkat E6.1 viability, ATP luminescence, 48 h;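 active = inhibition above the mean inhibition of all tested compounds plus 3 SD, cut at about 28% in these data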
D1 allo mod = D1 CRE-luciferase signal change, two-sided – cell-based, HEK293 D1, dopamine EC30, D1 allosteric modulator project, primary screen; dopamine EC30 potentiation; actives deviate in either direction; B-score at 10 µM; 58,000 tested, 5.9% active;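 active = luminescence count or its row- and column-corrected plate score outside the 99.7% band of the plate's sample wells, on either side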
hDAT+cocaine = changed hDAT dopamine uptake under cocaine IC80, either direction, primary screen, cocaine antagonist project, cell-based, LLC-PK1 hDAT, [14C]-dopamine uptake, MLSMR. Sodium-dependent dopamine transporter (Homo sapiens), Q01959. LLC-PK1 hDAT cells, [14C]-dopamine uptake with cocaine IC80; actives deviate in either direction. B-score at 10 µM. 110,000 tested, 1.3% active;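 active = Z score or B-score, a plate-position-corrected score, falls beyond the plate's 99.7% confidence bounds, in either direction; inactive = both scores lie inside the 99.7% bounds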;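 also: scored against the spread of the other compound wells on the same plate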
Target sequence (Q01959 whole entry, looked up): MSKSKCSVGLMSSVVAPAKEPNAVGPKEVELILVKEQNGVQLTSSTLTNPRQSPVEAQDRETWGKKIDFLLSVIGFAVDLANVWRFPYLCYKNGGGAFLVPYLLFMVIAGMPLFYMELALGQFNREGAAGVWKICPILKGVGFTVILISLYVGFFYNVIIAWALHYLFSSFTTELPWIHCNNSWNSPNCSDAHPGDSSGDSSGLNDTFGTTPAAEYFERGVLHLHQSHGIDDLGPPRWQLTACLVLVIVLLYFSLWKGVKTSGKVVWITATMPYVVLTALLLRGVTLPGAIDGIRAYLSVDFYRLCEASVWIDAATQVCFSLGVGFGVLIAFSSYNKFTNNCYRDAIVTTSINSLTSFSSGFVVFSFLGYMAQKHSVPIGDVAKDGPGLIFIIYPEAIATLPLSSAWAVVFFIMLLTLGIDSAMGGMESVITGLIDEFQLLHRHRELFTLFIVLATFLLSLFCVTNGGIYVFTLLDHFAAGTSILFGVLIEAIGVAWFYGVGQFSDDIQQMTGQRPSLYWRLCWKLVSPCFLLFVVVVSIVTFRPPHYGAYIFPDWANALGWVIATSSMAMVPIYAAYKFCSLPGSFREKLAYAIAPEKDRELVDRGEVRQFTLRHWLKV
M1 ag = M1 muscarinic receptor agonists, primary screen, CHO-M1 cells, Fluo-4 calcium, agonist mode; Muscarinic acetylcholine receptor M1; Fluo-4 calcium fluorescence; active compounds read high; B-score at 10 µM; 64,000 tested, 3% active; AID 626, 2007;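 active = fluorescence rise, raw or as B-score row- and column-corrected plate score, outside the 99.7% band of its plate's samples, either direction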
M1 antagonist = antagonists of rat M1 muscarinic receptor. Muscarinic acetylcholine receptor M1 (Rattus norvegicus), P08482. CHO-M1 cells, Fluo-4 calcium, ACh EC80 antagonist mode; active compounds read low. B-score at 10 µM. 64,000 tested, 3.4% active;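 active = calcium fluorescence response, raw or row-and-column corrected B-score, differing from the plate sample mean either way at a set confidence level, mostly lower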
HEK293 NFkB inh = inhibitors of PMA/ionomycin-induced NF-kB reporter, primary screen, antigen receptor NF-kB inhibitor project, cell-based, HEK-293 luciferase reporter, luminescence | HEK-293 NF-kB luciferase reporter | inhibition, % at 3 µM | 62,000 tested, 0.21% active;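 active = inhibition above the mean of all tested compounds plus 3 SD, cut at about 40% in these data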;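 also: 0% = stimulated DMSO wells and 100% = 10 µM reference inhibitor 5653914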
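Timing: 1 h pretreatment, 16 h stimulation, 37 °C; system: HEK-293 cells with stable firefly luciferase reporter driven by four HIV NF-kB elements; doses: 3 µM once, 0.30% DMSO; measured by: luciferase luminescence; control set: DMSO and 10 µM reference inhibitor; repeats: single test; reagent: PMA plus ionomycin mix as NF-kB-activating stimulus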
M1 antag confirm = rat M1 muscarinic receptor antagonists, confirmation, CHO cells, Fluo-4 calcium, duplicate | AID 677, 2007 | shares compounds with M1 antagonist | 1,700 tested, 43% active | ACh EC80 antagonism; active compounds read low | calcium response (max-min fluorescence) at 10 µM;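 active = calcium response below the same-plate mean of wells given acetylcholine alone at its 80%-effect dose, minus 3 SD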;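 also: raw fluorescence intensity difference in arbitrary instrument units and not normalized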
mGluR4 antag = human mGluR4 response to M1 antagonist hits, M1 allosteric modulator project, cell-based, antagonist mode, secondary assay 1 | shares compounds with M1 antagonist | CHO-mGluR4 calcium flux, Fluo-4 fluorescence, glutamate EC80; active compounds read low | fluorescence response (max-min) at 10 µM | 1,700 tested, 0.9% active | AID 678, 2007;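 active = fluorescence response below the plate's average for near-maximal glutamate wells, less 3 SD of those wells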;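 also: raw unnormalized fluorescence span taken in the window right after glutamate addition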
Active calls of the source: *; x = not tested or not shown.

SMILES	Jurkat tox 60K	D1 allo mod	hDAT+cocaine	M1 ag	M1 antagonist	HEK293 NFkB inh	M1 antag confirm	mGluR4 antag
O=C(CCCOc1ccc(Cl)cc1Cl)N1CCN(c2ccccn2)CC1	-4	2.9	1.7	1.1	-0.36	15	x	x
Cc1nnc(SCC(=O)Nc2ccc(S(=O)(=O)N3CCCC3)cc2)n1N	-2	0.22	-1.5	-0.033	-4.7*	1	276*	241
Cc1ccc(C(=O)Cn2nnc3ccccc32)cc1	x	x	-0.36	x	x	x	x	x
CCN1CCN(c2ccc(NC(=O)c3cccc4ncccc34)cc2)CC1	8	-2	0.017	-0.36	-5.1*	7	499	249
COc1ccc(-c2cc(C(=O)NCCCn3ccnc3)no2)cc1OC	x	x	0.33	x	x	x	x	x
CCOC(=O)N1CCN(C(=O)c2ccc3c(c2)ncn3C2CCCC2)CC1	1	0.52	0.64	1.6	-2.3*	22	438	211
COC(=O)c1cc(Br)c(=O)n(CCc2ccc(F)cc2)c1	x	-0.28	-0.25	-0.22	-4*	x	513	207
O=C(NCCN1CCCCCC1)C1CCC(CNS(=O)(=O)c2cccc3cccnc23)CC1 (stereo not drawn)	-11	0.67	0.16	-0.18	-2*	13	521	244
Cc1cc(NCCCN2CCOCC2)n2nc(C)c(-c3ccccc3)c2n1	4	0.21	1.6	0.93	-0.084	14	x	x
Cc1[nH]c2ccc(-c3nnc(SCC(=O)NCc4ccco4)n3Cc3ccccc3)cc2c1C	x	0.039	2	3	0.83	18	x	x
COc1ccc(N2CCN(S(=O)(=O)c3ccc(Br)s3)CC2)cc1	7	-0.41	-0.13	0.17	-18*	1	675	251
Cc1c(NC(=O)c2ccc(F)cc2)c(=O)n(-c2ccccc2)n1C	0	-0.51	0.14	1.4	0.45	2	x	x
CCOc1ccc(C(=O)NCC(=O)OCC(=O)N2C(C)CCCC2C)cc1 (stereo not drawn)	x	x	-0.044	x	x	x	x	x
CCN(CC)CCOC(=O)C(c1ccccc1)c1ccccc1	x	-0.52	-0.51	0.14	-13*	x	19*	240
CC(=O)Nc1ccc(-c2nc(C)c(C(C)=O)n2O)cc1	-6	-1	0.75	x	x	10	x	x
O=C(c1ccc(=O)oc1)N1CCN(C(c2ccccc2)c2ccccc2)CC1	x	x	-1.3	0.42	-2.7*	x	319*	236
COCCOC(=O)c1[nH]c2c(c1C)C(=O)CC(c1ccc(N(C)C)cc1)C2 (stereo not drawn)	-4	-1.2	1.1	-0.016	0.15	5	x	x
Cc1ccc(NC(=O)CSCC(=O)O)c(C)c1	-3	-1.3	0.32	-0.087	0.4	14	x	x
COC(=O)c1ccc(-c2nc(-c3cccs3)no2)cc1	2	x	-0.00071	-0.58	-0.22	-8	x	x
O=C(Nc1ccccc1-c1ccccc1)NC1CCN(CC(=O)N2CCOCC2)CC1	7	0.12	-0.31	0.81	-6*	15	323*	242
COc1ccc(NC(=O)c2sc3cc(C(F)(F)F)cnc3c2-c2cccs2)cc1	x	x	-0.69	x	x	x	x	x
COc1ccccc1C(=O)Nc1ccc2c(c1)OCCO2	4	-1	0.42	-0.47	-0.3	-36	x	x
COc1ccc(OC)c(C(=O)c2ccc(C(=O)c3cc(OC)ccc3OC)cc2)c1	x	x	-0.36	x	x	x	x	x
COC(=O)c1c(NC(=O)CSc2nnc(Cn3nnc4ccccc43)n2C)sc(C)c1C	0	-0.053	0.41	1.3	-2.4*	19	430*	255
Cc1c(C(=O)NCc2ccccc2)oc2ccc(S(=O)(=O)N3CCC4(CC3)OCCO4)cc12	x	x	0.32	2	-1.1	23	x	x
SMILES	Jurkat tox 60K	D1 allo mod	hDAT+cocaine	M1 ag	M1 antagonist	HEK293 NFkB inh	M1 antag confirm	mGluR4 antag
CN1CCN(C(=O)c2ccc(COc3ccc(Cl)cc3Cl)cc2)CC1	2	-3.4	0.51	-1.2	-2.7*	14	529	228
CCC1Oc2ccccc2N(CC(=O)NCCC2=CCCCC2)C1=O (stereo not drawn)	-2	-0.96	-0.86	0.37	0.52	7	x	x
COc1nc(NC(C)=O)nc(C)c1Br	x	0.78	0.3	0.014	-10*	10	598	257
CC(C)Cn1cnc2c(=O)oc3ccccc3c21	x	x	-1.2	x	x	x	x	x
CCOC(=O)C1CCN(C(=O)c2cc3cc4cc(OC)ccc4nc3o2)CC1	-4	-0.78	0.046	5.1	-3.2*	-14	432*	196
CSc1ccc(C(C(C(=O)c2cccs2)N2CCOCC2)N2CCOCC2)cc1 (stereo not drawn)	1	x	0.92	0.64	-3.4*	-1	537	170
COc1cc2c(=O)n(Cc3ccccc3)c(=O)n(CC(=O)C(C)(C)C)c2cc1OC	x	1.9	x	0.37	-2.1*	-4	450	210
COc1ccc(C2CCCN2C(=O)Nc2cccc(C(C)=O)c2)cc1OC (stereo not drawn)	3	2.9	0.33	-0.11	-2.5*	2	620	249
COc1ccc(S(=O)(=O)N(C)c2ccc(OCC(=O)Nc3cc(C)on3)cc2)cc1	-4	-0.071	-0.78	-0.64	-2.8*	0	604	218
CC(CCc1ccc(O)cc1)N(C)CCc1ccccc1 (stereo not drawn)	5	-2.9	0.44	0.79	-3.1*	-2	404*	241
CCOC(=O)CCc1c(C)c2ccc(OCC(=O)OC(C)C)cc2oc1=O	-1	x	-0.64	-0.69	-2.4*	14	546	233
CC(C)CC(c1nnnn1C(C)(C)C)N1CCN(C2CCCC2)CC1 (stereo not drawn)	-7	-0.74	0.29	0.17	-4.4*	0	477	212
CCS(=O)(=O)n1nc(-c2ccco2)nc1SC	x	x	-0.036	0.52	0.0071	11	x	x
Nc1nonc1-c1nc2ccccc2n1CC(=O)NC1CCCC1	2	x	0.078	-0.32	0.033	20	x	x
